From ChEMBL document CHEMBL3779871, “4,5-Diarylisoxazol-3-carboxylic acids: A new class of leukotriene biosynthesis inhibitors potentially targeting 5-lipoxygenase-activating protein (FLAP)” (Eur J Med Chem, 2016)

Biological target: T1, Arachidonate 5-lipoxygenase-activating protein (Homo sapiens, UniProt P20292)
T1 sequence (P20292 whole entry): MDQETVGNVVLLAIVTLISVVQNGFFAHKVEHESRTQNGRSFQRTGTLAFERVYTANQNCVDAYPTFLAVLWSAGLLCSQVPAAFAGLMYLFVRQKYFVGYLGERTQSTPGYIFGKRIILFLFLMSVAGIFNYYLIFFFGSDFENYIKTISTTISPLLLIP
Assay: Inhibition of FLAP in Ca+2 ionophore A23187 stimulated human neutrophils assessed as 5-LO product formation preincubated for 15 mins measured after 10 mins by RP-HPLC analysis
Details: not given

Structure (SMILES) | IC50 [nM]
O=C(O)c1noc(-c2ccc(OCc3nc4ccccc4s3)cc2)c1-c1ccc(Cl)cc1 | 240
O=C(O)c1noc(-c2ccc(OCc3ccc4ccccc4n3)cc2)c1-c1ccc(Cl)cc1 | 240
O=C(O)c1noc(-c2ccc(OCc3ccccc3C(F)(F)F)cc2)c1-c1ccc(Cl)cc1 | 770
O=C(O)c1noc(-c2ccc(OCc3ccccn3)cc2)c1-c1ccc(Cl)cc1 | 4100

Continued, values first:

IC50 [nM] | Structure (SMILES)
1300 | O=C(O)c1noc(-c2ccc(OCc3cccc(F)c3)cc2)c1-c1ccc(Cl)cc1
1200 | O=C(O)c1noc(-c2ccc(OCc3ccccc3Cl)cc2)c1-c1ccc(Cl)cc1
> 10000 | CCOC(=O)c1noc(-c2ccc(OCc3ccccc3C)cc2)c1-c1ccc(Cl)cc1
1700 | Cc1ccccc1COc1ccc(-c2onc(C(=O)O)c2-c2ccc(Cl)cc2)cc1
1400 | Cc1ccc(COc2ccc(-c3onc(C(=O)O)c3-c3ccc(Cl)cc3)cc2)cc1
4100 | N#Cc1cccc(COc2ccc(-c3onc(C(=O)O)c3-c3ccc(Cl)cc3)cc2)c1

Biological target: T2, Polyunsaturated fatty acid 5-lipoxygenase (Homo sapiens, UniProt P09917)
T2 sequence (P09917 whole entry): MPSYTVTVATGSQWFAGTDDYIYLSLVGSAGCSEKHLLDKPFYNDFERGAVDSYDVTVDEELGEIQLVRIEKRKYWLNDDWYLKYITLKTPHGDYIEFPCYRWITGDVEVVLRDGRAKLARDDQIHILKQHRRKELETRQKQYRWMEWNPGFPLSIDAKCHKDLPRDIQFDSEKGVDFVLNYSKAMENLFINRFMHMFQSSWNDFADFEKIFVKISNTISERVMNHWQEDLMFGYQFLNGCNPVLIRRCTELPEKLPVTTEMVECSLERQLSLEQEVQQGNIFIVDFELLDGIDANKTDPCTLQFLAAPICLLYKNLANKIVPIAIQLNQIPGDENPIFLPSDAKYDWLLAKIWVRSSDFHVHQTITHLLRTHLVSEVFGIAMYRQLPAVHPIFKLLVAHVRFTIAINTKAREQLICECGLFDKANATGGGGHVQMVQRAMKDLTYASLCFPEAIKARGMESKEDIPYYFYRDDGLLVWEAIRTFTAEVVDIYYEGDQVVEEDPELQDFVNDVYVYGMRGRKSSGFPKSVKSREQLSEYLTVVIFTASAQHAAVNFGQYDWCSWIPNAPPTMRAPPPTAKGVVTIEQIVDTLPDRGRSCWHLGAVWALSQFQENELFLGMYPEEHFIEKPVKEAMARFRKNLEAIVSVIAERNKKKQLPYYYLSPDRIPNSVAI
Assay: Inhibition of recombinant human 5-LO expressed in Escherichia coli BL21 assessed as 5-LO product formation preincubated for 15 mins followed by addition of arachidonic acid as substrate measured after 10 mins by RP-HPLC analysis
Details: not given
Method in brief: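 Semi-purified 5-LO was diluted in ice-cold PBS with 1 mM EDTA and 1 mM ATP, then held 15 min at 4 °C with compound or 0.1% DMSO. After a 30 s prewarm at 37 °C, 2 mM CaCl₂ plus 20 arachidonic acid were added for 10 min at 37 °C. The reaction was stopped with methanol, and LTB₄ all-trans isomers plus 5-H(P)ETE were read by RP-HPLC. IC₅₀ is n = 3–4 in duplicates.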

IC50 [nM] | Structure (SMILES)
> 10000 | O=C(O)c1noc(-c2ccc(OCc3nc4ccccc4s3)cc2)c1-c1ccc(Cl)cc1

Test system: not listed separately
Assay: Acute cytotoxicity against human neutrophils assessed as cell viability measured for 30 mins by trypan blue exclusion method
Type: cell-based
Details: neutrophil, 0.5 h
Method in brief: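 Neutrophils isolated from healthy donor blood by dextran sedimentation and Nycoprep centrifugation, then resuspended in PBS pH 7.4 with 1 mg/ml glucose and 1 mM CaCl₂. Cells were kept 30 min at 37 °C with compound, and cell integrity was read by trypan blue exclusion on an automated counter.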

Structure (SMILES) | Activity
O=C(O)c1noc(-c2ccc(OCc3cccc(F)c3)cc2)c1-c1ccc(Cl)cc1 | Non-toxic
O=C(O)c1noc(-c2ccc(OCc3ccccc3Cl)cc2)c1-c1ccc(Cl)cc1 | Non-toxic
CCOC(=O)c1noc(-c2ccc(OCc3ccccc3C)cc2)c1-c1ccc(Cl)cc1 | Non-toxic
Cc1ccccc1COc1ccc(-c2onc(C(=O)O)c2-c2ccc(Cl)cc2)cc1 | Non-toxic
COc1cc(OCc2ccccc2C)ccc1-c1onc(C)c1-c1ccc(Cl)cc1 | Non-toxic
Cc1ccc(COc2ccc(-c3onc(C(=O)O)c3-c3ccc(Cl)cc3)cc2)cc1 | Non-toxic
Cc1ccccc1COc1ccc(-c2onc(C)c2-c2ccc(Cl)cc2)cc1 | Non-toxic
O=C(O)c1noc(-c2ccc(OCc3nc4ccccc4s3)cc2)c1-c1ccc(Cl)cc1 | Non-toxic
Cc1ccccc1COc1ccc(-c2onc(C)c2-c2ccc(Cl)cc2)c(O)c1 | Non-toxic
O=C(O)c1noc(-c2ccc(OCc3ccc4ccccc4n3)cc2)c1-c1ccc(Cl)cc1 | Non-toxic
O=C(O)c1noc(-c2ccc(OCc3ccccc3C(F)(F)F)cc2)c1-c1ccc(Cl)cc1 | Non-toxic
CCOC(=O)c1noc(-c2ccc(OCc3cccc(F)c3)cc2)c1-c1ccc(Cl)cc1 | Non-toxic
CCOC(=O)c1noc(-c2ccc(OCc3ccc(C)cc3)cc2)c1-c1ccc(Cl)cc1 | Non-toxic
O=C(O)c1noc(-c2ccc(OCc3ccccn3)cc2)c1-c1ccc(Cl)cc1 | Non-toxic
N#Cc1cccc(COc2ccc(-c3onc(C(=O)O)c3-c3ccc(Cl)cc3)cc2)c1 | Non-toxic
CC(c1cc2ccccc2s1)N(O)C(N)=O (stereo not drawn) [ZILEUTON] | Non-toxic

Biological target: T3, Arachidonate 5-lipoxygenase-activating protein (Homo sapiens) (UniProt P20292)
T3 sequence (whole entry): T1 sequence (P20292 whole entry)
Assay: Inhibition of FLAP in Ca+2 ionophore A23187 stimulated human neutrophils assessed as remaining 5-LO activity preincubated for 15 mins at 10 uM measured after 10 mins by RP-HPLC analysis
Details: not given

Structure (SMILES) | Activity [%]
COc1cc(OCc2ccccc2C)ccc1-c1onc(C)c1-c1ccc(Cl)cc1 | 81.3
Cc1ccccc1COc1ccc(-c2onc(C)c2-c2ccc(Cl)cc2)cc1 | 102
O=C(O)c1noc(-c2ccc(OCc3nc4ccccc4s3)cc2)c1-c1ccc(Cl)cc1 | 2
Cc1ccccc1COc1ccc(-c2onc(C)c2-c2ccc(Cl)cc2)c(O)c1 | 3
O=C(O)c1noc(-c2ccc(OCc3ccc4ccccc4n3)cc2)c1-c1ccc(Cl)cc1 | 2.7
O=C(O)c1noc(-c2ccc(OCc3ccccc3C(F)(F)F)cc2)c1-c1ccc(Cl)cc1 | 5.5
O=C(O)c1noc(-c2ccc(OCc3ccccn3)cc2)c1-c1ccc(Cl)cc1 | 8.4
CC(c1cc2ccccc2s1)N(O)C(N)=O (stereo not drawn) [ZILEUTON] | 6.7

The remaining lines, values ahead:

Activity [%] | Structure (SMILES)
19.6 | O=C(O)c1noc(-c2ccc(OCc3cccc(F)c3)cc2)c1-c1ccc(Cl)cc1
5.1 | O=C(O)c1noc(-c2ccc(OCc3ccccc3Cl)cc2)c1-c1ccc(Cl)cc1
71.9 | CCOC(=O)c1noc(-c2ccc(OCc3ccccc3C)cc2)c1-c1ccc(Cl)cc1
13.1 | Cc1ccccc1COc1ccc(-c2onc(C(=O)O)c2-c2ccc(Cl)cc2)cc1
15.7 | Cc1ccc(COc2ccc(-c3onc(C(=O)O)c3-c3ccc(Cl)cc3)cc2)cc1
55.3 | CCOC(=O)c1noc(-c2ccc(OCc3cccc(F)c3)cc2)c1-c1ccc(Cl)cc1
61.4 | CCOC(=O)c1noc(-c2ccc(OCc3ccc(C)cc3)cc2)c1-c1ccc(Cl)cc1
6.9 | N#Cc1cccc(COc2ccc(-c3onc(C(=O)O)c3-c3ccc(Cl)cc3)cc2)c1
